Source: PubChem (several laboratories)
Yeast lifespan up = extends the lifespan of yeast; S. cerevisiae growth with nicotinamide, OD615; deaD strain in restrictive glucose medium; inhibition of the nicotinamide effect, % at 10 µM; 130,000 tested, 0.68% active; AID 775;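 active = inhibition above a set limit, placed 3 SD over the median of all compounds, cut at about 26% in these data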
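Test system – modified budding yeast, DeaD strain · Compound – single dose 10 µM compound, 0.25% DMSO · Times – culture preincubation 4 h, compound exposure 48 h, both 30 °C · Detection – optical density (absorbance) at 615 nm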
Ins promoter up = MIN6 insulin promoter up-regulation; AID 1625; z-score at 5 µM; MIN6 insulin promoter-GFP reporter, high-content imaging; stronger effect = higher value; 190,000 tested, 0.3% active;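 active = z-score above 3 at 5 µM with at least 500 cells counted in the well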
RAM inhibit = blocks the yeast RAM network; S. cerevisiae dse1pr::URA3 reporter, 5-FOA growth OD615, 2 d; analog-sensitive cbk1-as2 kinase mutant strain; inhibition, % at 50 µM; 190,000 tested, 1.8% active;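 active = inhibition above a set limit, 3 SD over mean compound inhibition, cut at about 8.4% in these data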;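 also: inhibition rescues growth on 5-FOA so higher OD means more RAM inhibition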
BB579 growth dn = reduces growth of yeast BB579 in restrictive medium; 140,000 tested, 0.51% active; AID 804; inhibition, % at 10 µM; S. cerevisiae BB579 growth, OD615, 48 h;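 active = inhibition above a set limit, 3 SD over the mean compound inhibition, cut at about 44% in these data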
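System: DeaD yeast strain BB579; buffer or medium: CSMM-D dextrose restrictive medium; technique: OD at 615 nm; schedule: 4 h cell preincubation, 48 h compound exposure, 30 °C humidified; doses: single 10 µM dose; controls: amphotericin B 10 µg/mL, positive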
Insulin prom inh = TRM-6 insulin promoter activity inhibition; 130,000 tested, 0.9% active; TRM-6 cells, insulin promoter-eGFP reporter, imaging; reporter expression induced with tamoxifen; inhibition, % at 2 µM; AID 1273;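 active = inhibition above the mean plus 3 SD, with well images judged a real hit on visual review, cut at about 60% in these data, passing the limit was not always enough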
Each line names hits and unclear results; the compound was inactive in the other large screens. In the library only some 3% were active in any assay of this set; here they are far more common.

COc1ccc(NC(=O)C(c2ccc(OC)cc2)N(C)C(=O)CNC(C)=O)cc1 (stereo not given)	Insulin prom inh 76.9
COc1ccc2nc(SCC(=O)Nc3c(C)cccc3C)[nH]c2c1	Ins promoter up 3.3
NC1=NC(=O)/C(=C/c2cn(CCC(=O)O)nc2-c2ccc(F)cc2)S1	none
COc1ccccc1NC(=O)Cn1cnc2sc(C)c(S(=O)(=O)N3CCCCC3)c2c1=O	RAM inhibit 8.9
CCCC(=O)Nc1nnc(COC)s1	Insulin prom inh 89.5
CCOC(=O)Cc1csc(NC(=S)NC(=O)c2ccccc2Br)n1	RAM inhibit 8.6
O=C(COc1ccc(S(=O)(=O)NC2CCCCC2)cc1Cl)NCC1CCCO1 (stereo not given)	none
Cc1ccc(NC(=O)c2c(C(F)(F)F)nn(C)c2SCc2ccc(Cl)cc2)cc1C	RAM inhibit 11.4 (no result: Ins promoter up, Insulin prom inh)
Cc1ccc(NCc2cccnc2)c(Br)c1	Insulin prom inh 66.7
Cc1ccc(N(CCCCN2C(=O)c3ccccc3C2=O)C(=O)c2ccc(Cl)s2)cc1	none (no result: Insulin prom inh)
COc1ccccc1-c1cc(C(F)(F)F)nc(N2CCN(c3ccc(F)cc3)CC2)n1	none (no result: Yeast lifespan up)
Cc1onc(-c2ccccc2Cl)c1C(=O)Nc1cccc(-c2nc3ncccn3c2C)c1	Insulin prom inh 81.8
O=C(NCc1ccc(F)cc1)C1CCCN(S(=O)(=O)c2cccnc2)C1 (stereo not given)	Ins promoter up 3.5 (no result: Insulin prom inh)
CCCCC(C(=O)O)C(C)CC(=O)Nc1nccs1 (stereo not given)	none (no result: Yeast lifespan up, RAM inhibit, BB579 growth dn, Insulin prom inh)
Cc1nn2c(Nc3ccccc3)c3c(nc2c1-c1ccccc1)CCC3	Insulin prom inh 90.8
O=C(c1ccccc1)c1nc2ccccc2n(CCCn2c(=O)c(C(=O)c3ccccc3)nc3ccccc32)c1=O	RAM inhibit 9.6
CCOC(=O)Cc1csc(NC(=S)NC(=O)c2ccccc2)n1	none
CC(C)OCCCNC(=O)c1c(N)n(/N=C/c2cccs2)c2nc3ccccc3nc12	RAM inhibit 10.8
O=C(Nc1ccc(Cl)cc1)OCc1cn(-c2ccccc2)nn1	none (no result: Yeast lifespan up, BB579 growth dn)
NNC(=O)c1sc2nc(N3CCOCC3)c3c(c2c1N)CCCC3	none (no result: Yeast lifespan up, RAM inhibit, BB579 growth dn, Insulin prom inh)
O=C(c1ccccc1)c1nc2ccccc2[nH]c1=O	Yeast lifespan up 76.2 (no result: Insulin prom inh)
COc1ccccc1CC(=O)Nc1cc2oc3ccccc3c2cc1OC	none
Nc1nc(CN2CCCCCC2)nc(Nc2ccccc2)n1	Insulin prom inh 89
Cc1ccc(-c2nc3ccccc3nc2Cl)cc1	RAM inhibit 8.4 (no result: Yeast lifespan up, BB579 growth dn, Insulin prom inh)
O=C(O)C1CSC(c2ccccc2)N1C(=O)c1ccco1 (stereo not given)	Insulin prom inh 73.9
CCCNC(=O)Cn1c(=O)/c(=C\c2ccc(-c3cccc([N+](=O)[O-])c3)o2)s/c1=C\C(=O)C(C)(C)C	RAM inhibit 9.4
CNC(=O)c1ccc(-c2sc3nc(N4CCOCC4)c4c(c3c2N)CC(C)(C)OC4)o1	Ins promoter up 3.23
CCOC1OC(=O)C(Cl)=C1Nc1ccc(C)cc1 (stereo not given)	none (no result: Yeast lifespan up, BB579 growth dn)
O=C(O)CCC(=O)Nc1ccc(C(=O)OCC(=O)c2ccc(Cl)cc2Cl)cc1	RAM inhibit 8.7 (no result: Yeast lifespan up, Ins promoter up, BB579 growth dn)
O=C(c1ccccc1)N1CC(COc2ccccc2)OC(c2ccco2)O1 (stereo not given)	Yeast lifespan up 27
COc1ccccc1NC(=O)N1C2CCCC1CC(NC(=O)c1ccccc1)C2 (stereo not given)	none (no result: Yeast lifespan up, BB579 growth dn, Insulin prom inh)
CC12CCC(C(=O)Nc3ccccc3Cl)(C(Br)C1=O)C2(C)C (stereo not given)	none
Cc1cccc(C2(c3cccc(C)c3)OC(=O)c3ccccc32)c1	RAM inhibit 9.0
CCCCOc1ccc(C(=O)OCC(=O)Nc2cc(C)c(C)cc2[N+](=O)[O-])cc1	RAM inhibit 10.8
Cc1nc2ccccc2c2nc3ccccc3n12	BB579 growth dn 91.7
Cc1ccc(C(=O)N/C(=C\c2ccc(-c3cccc([N+](=O)[O-])c3)o2)C(=O)NC(C)(C)C)cc1	none
Cn1cc(CN2CCC(CO)CC2)c(-c2ccc(Oc3ccccc3)cc2)n1	none (no result: Yeast lifespan up, BB579 growth dn, Insulin prom inh)
COc1ccc(/C=C(/NC(=O)c2ccc(OC)c(OC)c2)C(=O)NCCc2c[nH]c3ccccc23)cc1	none
COc1ccccc1N(CC(O)Cn1c2ccccc2c2ccccc21)S(=O)(=O)c1ccccc1 (stereo not given)	none
C=CCc1c(C)c(C#N)c2nc3ccccc3n2c1NCCN(C)C	BB579 growth dn 57
C=CCn1c(C)cc(C(=O)CSc2nnc(-c3cccc(S(=O)(=O)N(CC)CC)c3)o2)c1C	RAM inhibit 11
CCCCC(=O)c1c(O)c2ccccc2oc1=O	none (no result: Insulin prom inh)
COc1cccc(Nc2nc3ccccc3n3cnnc23)c1	none (no result: Insulin prom inh)
Cc1cc(C(F)(F)F)c(C#N)c(Sc2ccccc2)n1	RAM inhibit 10.0
